TRPC6 act: activators of mouse TRPC6 channel. HEK293-TRPC6 membrane potential dye fluorescence; active compounds read high. AID 2550. B-score at 10 µM. Q61143. hit rate 0.13% among 310,000;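 active = B-score of the integrated fluorescence ratio above library mean plus 3 SD, and starting fluorescence ratio within library mean plus 5 SD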;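 note: higher score means more depolarization so channel activation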
Kir21 inh: blocks the mouse Kir2.1 inward-rectifier potassium channel | P35561 | HEK293-Kir2.1, FluxOR thallium flux fluorescence; active compounds read low | B-score at 10 µM | hit rate 0.85% among 310,000 | AID 1672;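 active = fluorescence ratio B-score at or below minus 3 SD of library scores, with starting-brightness B-score within 2 SD, cut at about -4.2 in these data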;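 note: channel flux triggered by added potassium and thallium sulfate stimulus; B-score of peak minus minimum fluorescence over baseline after thallium stimulus; more negative B-score means stronger Kir2.1 block with less thallium influx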
Target sequence (P35561 whole entry, looked up): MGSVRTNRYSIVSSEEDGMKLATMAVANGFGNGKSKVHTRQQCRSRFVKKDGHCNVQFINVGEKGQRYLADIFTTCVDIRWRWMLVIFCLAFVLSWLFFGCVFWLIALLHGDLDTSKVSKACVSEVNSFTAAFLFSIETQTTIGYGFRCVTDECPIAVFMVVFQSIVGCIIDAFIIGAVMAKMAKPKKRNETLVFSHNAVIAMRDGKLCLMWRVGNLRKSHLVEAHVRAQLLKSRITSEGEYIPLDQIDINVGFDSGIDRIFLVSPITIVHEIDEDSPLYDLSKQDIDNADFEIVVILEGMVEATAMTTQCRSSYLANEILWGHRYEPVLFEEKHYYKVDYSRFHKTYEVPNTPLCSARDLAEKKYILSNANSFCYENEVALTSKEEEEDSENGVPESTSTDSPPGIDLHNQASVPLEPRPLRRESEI
TRPC4 block: inhibitors of mouse TRPC4 channel. hit rate 0.39% among 300,000. B-score at 10 µM. HEK293 TRPC4beta/mu-opioid, DAMGO-evoked Fluo4 calcium flux; active compounds read low. Q9QUQ5. AID 2247;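 active = B-score over 3 SD under the library average, no early fluorescence shift, positive overall ratio signal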
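Signal: kinetic Fluo4 fluorescence imaging of calcium influx. Material: stable TRPC4beta/mu-opioid receptor HEK293 cells. Probe or stimulus: DAMGO in two steps, submaximal then maximal.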
TRPC4 act: TRPC4 (mouse) channel activation; HEK293 TRPC4beta/mu-opioid, Fluo4 calcium fluorescence; active compounds read high; AID 2237; Q9QUQ5; hit rate 0.49% among 310,000; B-score at 10 µM;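 active = B-score above 5 SD of library B-scores, and initial fluorescence ratio not above library mean plus 5 SD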;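 note: positive B-score marks a calcium rise read as TRPC4 activation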
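Test system: HEK293 cells stably co-expressing mouse TRPC4beta and mu-opioid receptor | Schedule: Fluo4 dye loading 45 min at room temperature, 110 s recording | Measured by: Kinetic Fluo4 calcium fluorescence, 5 s baseline at 1 Hz | Evaluation: B score of integrated ratio | Controls: Buffer (low) and maximal DAMGO (high)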
TRPC4 potent: allosterically enhances the mouse TRPC4 cation channel; HEK293 TRPC4beta/mu-opioid, DAMGO EC20, Fluo-4 Ca2+ flux; active compounds read high; B-score at 10 µM; hit rate 0.42% among 310,000;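 active = B-score of calcium response area above 5 SD of library B-scores, with initial fluorescence ratio within 5 SD of library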
TRPC6 inhibitor: blocks the mouse TRPC6 cation channel | Q61143 | B-score at 10 µM | HEK293-TRPC6, membrane potential dye, ACh-evoked depolarization; active compounds read low | hit rate 1.1% among 310,000;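 active = B-score under library mean minus 3 SD, initial fluorescence not abnormally high, positive integrated signal ratio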;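 note: B-score derived from integrated fluorescence ratio over the kinetic read; more negative B-score means stronger inhibition of depolarization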
Each line names hits and unclear results; the compound was inactive in the other large screens. Most compounds without a hit are left out; they make up all but 2.9% or so of the library.

O=C(Cn1ncc2c3ccccc3n(Cc3cccc(Cl)c3)c2c1=O)NCC1CCCO1 (configuration not stated)	none
CN(C(=O)C(Cl)Cl)c1ccc(OC(=O)c2ccco2)cc1	Kir21 inh -4.69
CCOC(=O)C1=C(CNCCc2ccc(Cl)cc2)NC(=O)NC1c1cccc([N+](=O)[O-])c1 (configuration not stated)	TRPC4 potent 17
CN1CCN(S(=O)(=O)c2ccc(Cl)c3ccccc23)CC1	none
COc1ccc(C(=O)NCC(c2ccc3c(c2)OCO3)N2CCN(c3ccc(OC)cc3)CC2)cc1 (configuration not stated)	none
CCc1ccc(NC2=NCC(c3ccccc3)S2)cc1 (configuration not stated)	TRPC4 potent 12
CC(C)NC(=O)CCCOc1ccc(Cl)cc1Cl	none
CCc1ccc(S(=O)(=O)/N=C2\C=C(Nc3ccc(O)cc3)C(=O)c3ccccc32)cc1	none
CN1CCN(c2ccc(Cl)cc2NC(=O)/C=C/c2cccc(F)c2)CC1	TRPC4 potent 31
Cc1ccc(S(=O)(=O)c2nc(-c3cccs3)oc2SCC(N)=O)cc1	none
Oc1ccccc1CN1CCC(C(O)(c2ccccc2)c2ccccc2)CC1	Kir21 inh -5.2
CCOc1nc(NCCc2ccc(OC)c(OC)c2)nc(N2CCN(c3ccc(OC)cc3)CC2)n1	none
COc1ccc(C2=NOC(Cn3c(Cc4ccc(Cl)cc4)nc4c3c(=O)n(C)c(=O)n4C)C2)cc1 (configuration not stated)	TRPC4 potent 10
CC(C)Cc1nnc(NC(=O)CN2C(=O)c3ccccc3C2=O)s1	none
O=C(c1cccc(C(=O)N(c2ccccn2)C2CCCCC2)c1)N(c1ccccn1)C1CCCCC1	none
S=C(NCc1ccc(Cl)cc1)NCc1ccccn1	none
COc1cc(/C=C2/C(=N)N3C(SC)=NSC3=NC2=O)ccc1OC(=O)c1ccco1	Kir21 inh -4.6
CCCCN(CC)CCNC(=O)c1cc2cc3ccc(Cl)cc3nc2o1	TRPC4 act 103, TRPC4 potent 13
N#Cc1c(N2CCCCC2)nc(N)c2c(N)nc3c(c12)CC(c1ccccc1)O3 (configuration not stated)	TRPC4 block -9
CCN(CC)CCN1C(=O)C2C3c4ccccc4C(c4ccccc43)C2C1=O (configuration not stated)	none
CC(Sc1nc2ccccc2s1)C(=O)N(C)Cc1ccccc1 (configuration not stated)	Kir21 inh -4.2
COc1ccc(C(=O)NC2CCN(CC(=O)N3CCCCC3)CC2)cc1	none
CCOC(=O)C[C@H]1c2ccccc2S(=O)(=O)N1C1CC1	none
CN(C)c1[nH]c(=O)c(C#N)c2c1CCN2Cc1ccccc1	none
CSC1=NC2(CCCCC2)C2=C(CCCC2)N1	TRPC4 block -6
COc1ccc(Nc2cc(C)c3ccc(O)cc3n2)cc1	Kir21 inh -4.7
Cc1ccc(C)c(N2CCN(CCCNC(=O)Cn3c(=O)c4cccn4c4cccnc43)CC2)c1	TRPC4 block -5
Cc1ccc(C(=O)Nc2ccc(N3CCCC3)cc2)cc1	none
CC(C)(C)OC(=O)N[C@@H](Cc1ccccc1)c1nnc(S(=O)(=O)Cc2cccc(F)c2)o1	none
Nc1nc2ccccc2nc1N1CCCC1	none (no result: TRPC4 block)
O=C1C2CCCN2c2ccc(S(=O)(=O)N3CCOCC3)cc2N1Cc1cccc(C(F)(F)F)c1 (configuration not stated)	none
COc1ccc(C(=S)N2CCOCC2)cc1OC(=O)c1ccccc1	none
COc1cc(C(=S)N2CCOCC2)ccc1OC(=O)c1ccccc1	Kir21 inh -5.1
CN(CCOc1cccc2ccccc12)Cc1ccccc1	none
COc1ccc(-n2cc(-c3ccc(OC)c(OC)c3)[nH]c2=S)cc1	none
O=C(Nc1nc2ccccc2n1CCN1CCCCC1)C1CCCCC1	none
CCOc1cc2nc(-c3ccc(OC)c(OC)c3)nc(N3CCOCC3)c2cc1OC	none
COc1ccc(CCNc2ncnc3[nH]ncc23)cc1OC	none
CCCN(CCC)CCSc1nc(O)c(C(C)C)c(=O)[nH]1	TRPC4 potent 12
